Assay results published in ChEMBL document CHEMBL4368872, “Synthesis and anticonvulsant activity of phenoxyacetyl derivatives of amines, including aminoalkanols and amino acids” (Medchemcomm, 2018).
The source made the active and inactive calls.

Assays:
[1] = Neurotoxicity in Sprague-Dawley rat at 100 mg/kg, ip measured after 0.25 hrs by rotarod test; format: toxicity, organism-based; conditions: in vivo
Outline: (§1)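 Rat neurotoxicity after i.p. or p.o. dosing was scored as animals impaired / animals tested at each time point. For p.o. dosing, TD50 was obtained by probit analysis.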

Mus musculus = assay: Anticonvulsant activity in CF-1 mouse model of maximal electroshock-induced seizure assessed as suppression of tonic hind limb extension at 110 mg/kg, ip measured at 4 hrs post dose; format: functional, organism-based
Outline: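 Mice dosed i.p. and given maximal electroshock at 50 mA. Read-out is protection, reported as number protected / number tested at 0.25, 0.5, 1 and 4 h after dosing.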

[2] = Neurotoxicity in Sprague-Dawley rat at 30 mg/kg, ip measured after 4 hrs by rotarod test; format: toxicity, organism-based; conditions: in vivo; outline: as §1
Rattus norvegicus [3] = assay: Anticonvulsant activity in hippocampal kindling Sprague-Dawley rat model assessed as after discharge time at 50 mg/kg, ip administered as single dose measured after 75 mins; format: functional
Outline: (§2)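 Rats implanted with a hippocampal electrode and kindled with suprathreshold trains (200 µA, 10 s, 50 Hz) every 30 min for 6 h on alternate days until fully kindled. One week later they received a single i.p. dose. Seizure score (Racine scale) and afterdischarge duration were recorded at 0–135 min and compared with the control stimulus given 15 min before dosing; each animal served as its own control. Values are mean ± SEM.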

Rattus norvegicus [4] = assay: Anticonvulsant activity in hippocampal kindling Sprague-Dawley rat model assessed as after discharge time at 100 mg/kg, ip administered as single dose measured immediately; format: functional; outline: as §2
[5] = Neurotoxicity in Sprague-Dawley rat at 50 mg/kg, ip administered as single dose measured after 0.25 hrs by rotarod test; format: toxicity, organism-based; conditions: in vivo; outline: as §1
Astrocyte = assay: Cytotoxicity against human astrocytes at 10 to 200 uM after 24 hrs by MTT assay; format: cell-based
Outline: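 Human astrocytes derived from iPSCs via neural stem cells (7 days neural induction, then 17 days in astrocyte growth medium; GFAP-confirmed). Cells seeded at 1×10^4 per well in 1% FBS medium the day before, then exposed to 10–200 µM for 24 h with vehicle controls. MTT added for 4 h at 37 °C, formazan dissolved, OD read at 570 nm.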

Rattus norvegicus [6] = assay: Anticonvulsant activity in po dosed Sprague-Dawley rat model of maximal electroshock-induced seizure assessed as time required for suppression of tonic hind limb extension; format: functional
Outline: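 Rats dosed p.o. and tested by MES at 150 mA. ED50 derived by probit analysis from quantitative dose groups, run at the time of peak effect (hours).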

| SMILES | Activity [1] | Activity (Mus musculus) | Activity [2] | Time (Rattus norvegicus [3]) | Time (Rattus norvegicus [4]) | Activity [5] | Activity (Astrocyte) | Time (Rattus norvegicus [6]) |
| --- | --- | --- | --- | --- | --- | --- | --- | --- |
| CCC(O)CNC(=O)COc1c(C)cccc1C (stereo not drawn) | Active |  |  |  |  |  |  |  |
| Cc1cccc(C)c1OCC(=O)N[C@H](C)CO |  | inactive | Non-Toxic | 75 s | 68 s | Non-Toxic | Non-Toxic | 0.5 h |
